# Compound activity from PubChem BioAssay.
# Rows were chosen to be rich in hits. Some 9.2% of all compounds tested hit in one or more screens of this group.
# ERa SRC1 inh: ER-alpha (human) coactivator binding inhibition | P03372 | TR-FRET ER-alpha LBD / SRC-1 peptide, estradiol-bound | inhibition, % at 25.6 µM | 86,000 compounds, 1.7% hits; in the data active means inhibition above about 50%
# ERb SRC1 inh: blocks coactivator binding to human estrogen receptor beta; Q92731; TR-FRET ER-beta LBD / SRC1-Cy5 peptide binding; receptor agonist-loaded with 1 µM estradiol; inhibition, % at 25.6 µM; 86,000 compounds, 1.3% hits; AID 633;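 active means compounds whose percent inhibition of the receptor-coactivator binding signal exceeds about 50% in the single-dose screen, limit read from the data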
# Target sequence (Q92731 whole entry, looked up, the tested form may be a part): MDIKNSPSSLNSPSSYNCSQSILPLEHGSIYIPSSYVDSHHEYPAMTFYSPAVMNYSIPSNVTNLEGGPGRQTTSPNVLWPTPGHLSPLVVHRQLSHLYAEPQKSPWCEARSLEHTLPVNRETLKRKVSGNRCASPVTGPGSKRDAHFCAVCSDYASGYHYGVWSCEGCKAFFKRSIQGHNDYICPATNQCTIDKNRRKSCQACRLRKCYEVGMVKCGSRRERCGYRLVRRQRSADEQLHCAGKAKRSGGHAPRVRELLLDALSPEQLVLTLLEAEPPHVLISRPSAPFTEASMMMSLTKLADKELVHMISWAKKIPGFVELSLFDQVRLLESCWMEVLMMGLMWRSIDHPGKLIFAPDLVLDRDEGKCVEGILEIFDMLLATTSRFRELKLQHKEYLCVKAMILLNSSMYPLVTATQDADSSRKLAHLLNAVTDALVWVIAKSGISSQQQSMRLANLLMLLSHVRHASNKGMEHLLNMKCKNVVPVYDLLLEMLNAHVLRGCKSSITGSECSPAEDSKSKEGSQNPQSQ
# H69AR inhibit: blocks growth of human H69AR lung tumor cells; 85,000 compounds, 6% hits; viability, % at 10 µM; H69AR lung tumor viability, ATP luminescence, 72 h; hits give low values;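 active means viability at or below 40%; inactive means viability above 40%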;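 further: multidrug resistant small cell line overexpressing MRP-1 efflux transporter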
# ERa coact pot: enhances coactivator binding to human estrogen receptor alpha | P03372 | TR-FRET ERalpha-LBD/SRC-Cy5 coactivator binding, 2 h; 100 = basal binding, no effect | coactivator binding (% of control), % at 25.6 µM | 86,000 compounds, 1.3% hits; in the data active means activity above about 200%;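 further: binding measured in presence of low estradiol as agonist stimulus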
# HUVEC prolif 384: blocks proliferation of human endothelial cells; viability, % at 10 µM (by protocol); HUVEC proliferation, CellTiter-Glo luminescence, 72 h; hits give low values; AID 648; 86,000 compounds, 1.1% hits;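 active means viability at or below 30%; inactive means viability above 30%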
# Lung fibro prol: blocks proliferation of human lung fibroblasts; LL 47 human lung fibroblast viability, ATP luminescence; hits give low values; viability, % at 10 µM; 85,000 compounds, 1.1% hits; AID 719;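 active means viability at or below 50% in the single dose screen; inactive means viability above 50%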;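 further: compound exposure lasted 72 h before the ATP readout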
#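 Material: Human LL 47 lung fibroblast cells | Input: 1,150 cells/well | Buffer or medium: IMEM plus 15% FBS | Compound dosing: 0.1% DMSO in all compound wells | Times: Overnight cell rest, 72 h compound treatment at 37 °C | Signal: CellTiter-Glo luminescence measuring cellular ATP | Measure: % viability versus median cells-only luminescence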
# Numbers stand for hits; 0 = inactive; - = no result shown; [ ] = dose if it differs, or a comment.
SMILES,ERa SRC1 inh,ERb SRC1 inh,H69AR inhibit,ERa coact pot,HUVEC prolif 384,Lung fibro prol
O=C(/C=C/Nc1ccccc1)c1ccccc1,0,0,0,0,0,0
CCCS(=O)(=O)N1CCC(C(=O)NCCN(CC)c2ccccc2)CC1,0,0,0,0,0,0
CN(C)c1ccc(C2C=C(c3ccc(Cl)cc3OC(F)F)Nc3ncnn32)cc1 (configuration not stated),0,0,14,0,0,0
Cc1[nH]c(=O)cc2ccccc12,0,0,0,0,0,0
O=C(N/N=C\c1cc(Br)cs1)C1COc2ccccc2O1 (configuration not stated),0,0,27.1,0,0,0
CC(Nc1ccc(Cl)cc1)c1cc(Cl)ccc1O (configuration not stated),0,0,39,0,0,0
Cc1cccc(-n2c(SCCC(=O)O)nnc2-c2cccs2)c1C,0,50,0,0,0,0
c1ccc(COc2ccc(CN3CCN(c4ccccn4)CC3)cc2)cc1,0,0,0,0,0,0
O=C(Oc1ccc2ccccc2c1)c1ccco1,0,0,0,0,0,0
O=C(CCn1cccc1)NCc1ccc2c(c1)OCO2,0,0,0,0,0,0
CCOc1cc(C(=O)Nc2cc(C)on2)cc(OCC)c1OCC,0,0,0,0,0,0
O=C(COC(=O)C1CCCCC1C(=O)N1CCc2ccccc21)NCc1ccco1 (configuration not stated),50[fluorescence artefact?],0,0,0,0,0
Cc1ccc(NC(=O)CCn2cccc2)cc1Cl,0,0,0,0,0,0
O=c1c2cc(N3CCOCC3)ccc2[nH]c(=S)n1Cc1ccco1,0,51.1,0,0,0,0
COc1ccc(N2C(=O)C3C4C=CC(C4)C3C2=O)c(OC)c1 (configuration not stated),0,0,-,0,0,0
Cc1ccc(C(=O)Nc2ccc3cn[nH]c3c2)cc1S(=O)(=O)N1CCCCC1,0,0,30,0,0,0
CCOC(=O)c1[nH]c(C)c(C(=O)Nc2ccccc2C)c1C,0,0,26,0,0,0
COc1ccccc1NC(=O)CN(Cc1ccco1)C(=O)c1cccs1,0,0,0,0,0,0
O=C1c2oc3ccc(Cl)cc3c(=O)c2C(c2cccc(Br)c2)N1CCO (configuration not stated),0,0,26,0,0,0
CCOC(=O)NC1(NCc2ccccc2)Oc2ccccc2O1,0,0,19,0,0,0
c1cc2c(cc1C1CCCCC1)c1c3n2CCN=C3CCC1,0,0,0.2,0,2.1,0
O=C(Nc1nc(-c2nc3ccccc3s2)cs1)c1ccco1,0,0,0,288[fluorescence artefact?],0,0
CCc1ccc(/C=c2\s/c(=C\C(=O)C(C)(C)C)[nH]c2=O)cc1,0,0,14,0,0,0
Cc1cccc(OCC(=O)O/N=C(\N)c2ccccn2)c1,0,0,0,0,0,0
O=C(c1ccc(Cl)c(S(=O)(=O)Nc2ccc(F)cc2)c1)N1CCN(c2ccccn2)CC1,0,0,36,0,0,0
COc1ccccc1-c1nnc2sc(-c3cc4ccccc4o3)nn12,0,0,31,0,0,49
CCCCn1c(NC(C)CC)nc2c1c(=O)[nH]c(=O)n2C (configuration not stated),0,0,0,0,0,0
COC(=O)N1CC(C)N(C(=O)OC)CC1C (configuration not stated),0,0,0,0,0,0
Cc1onc(-c2c(F)cccc2Cl)c1C(=O)N1CCCc2ccccc21,0,0,19,0,0,0
CCOC(=O)Cc1csc(SCc2nc3sc4c(c3c(=O)[nH]2)CCC4)n1,0,0,0,0,0,0
